# Test results from paper PMC2193645 (The Journal of Experimental Medicine, 1999).
# pKd: −log10 of the molar value.
# Tests used:
# 3.L2tg thymocytes = assay: Three-color FACS of thymocytes from APLtg × 3.L2tg mice; type: in vivo, mouse; conditions: for Interpretation: effect on thymic selection of 3.L2tg T cells: ligand expressed in thymus as mHEL epitope tag, in words
# [1] = tested on: splenocytes from APLtg × 3.L2tg mice; assay: Primary T cell proliferation of naive splenocytes to Hb; type: cell-based, mouse; conditions: in words
# Outline: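 Naive splenocytes from APLtg × 3.L2tg mice or 3.L2tg controls were plated at 5 × 10^5/well with increasing Hb(64–76) peptide concentrations for 48 h. They were then pulsed with 0.4 μCi [3H]TdR for 18 h, harvested and counted. Read-out was mean cpm of triplicate wells per peptide dose, and curves were averaged across several experiments.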
# QC85.5 hybridoma = assay: T cell hybridoma assay; type: cell-based, mouse; conditions: IL-2 production; in words
# Outline: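 Increasing numbers of splenocytes from transgenic mice were cultured 24 h with QC85.5 hybridoma cells. QC85.5 was raised by immunizing CE/J mice with a position-72 altered Hb peptide, subcloned twice, and recognizes several position-72 variants. IL-2 in supernatant was measured by CTLL-2 proliferation and plotted as CTLL-2 cpm against splenocytes per well. Each point is the mean of triplicate wells.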
# mature 3.L2 T cells [2] = conditions: B cell apoptosis assay; cited from earlier work
# 3.L2 TCR = conditions: cited from earlier work; for Half-life: longevity of the 3.L2 TCR–APL complex; for Half-life / pKd: BIAcore; for pKd: read-out: K D k off/k on, kinetic
# mature 3.L2 T cells [3] = conditions: cited from earlier work; for Effect on mature T cells: ligand class in words
# 3.L2.12 hybridoma = conditions: cited from earlier work
Substance,Interpretation: effect on thymic selection of 3.L2tg T cells (3.L2tg thymocytes),Response of naive 3.L2tg splenocytes to Hb(64–76) on the selecting background [1],Stimulation of QC85.5 hybridoma by peptide (QC85.5 hybridoma),Relative activity (mature 3.L2 T cells [2]),Half-life (3.L2 TCR),pKd (3.L2 TCR),Effect on mature T cells (mature 3.L2 T cells [3]),Increase in percentage of CD4-SP cells with high levels of the 3.L2 TCR over 3.L2tg control (3.L2tg thymocytes; P < 0.01),Binding to the 3.L2 TCR in BIAcore experiments (3.L2 TCR; in words),Fold less active than N72(wt) (mature 3.L2 T cells [3]),Reduction of 3.L2.12 stimulation by peptide (3.L2.12 hybridoma)
"GKKVITAFNEGLK [N72(wt), Hb(64–76)]",complete negative selection,tolerant to Hb(64–76),produce IL-2,100,10.8 s,4.92,the strongest agonist,,,,
Hb(64–76) N72I [Ligand I72],complete negative selection,tolerant to Hb(64–76),,0.006,2.3 to 3.4 s,4.70 to 5.00,an antagonist,,,,
Hb(64–76) N72E [Ligand E72],no effect on 3.L2tg T cell development,,,none,,,no effect on mature T cells,,,,
Hb(64–76) N72A [Ligand A72],modest negative selection,,produce IL-2,0.0007,<2 s,,a weaker antagonist,,,,
"GKKVITAFQEGLK [Ligand Q72, Hb(64–76) N72Q]",enhance the positive selection,,stimulated most strongly,none,,,no effect on mature 3.L2 T cells,12%,no binding can be detected,,
Hb(64–76) N72T [Ligand T72],identical effect,tolerant to Hb(64–76),produce IL-2,2,5.1 s,5.00,a weaker agonist,,,50 fold,50 fold
